# What was measured:
# Settings in all cases: stereoisomer not certain
# [1] = biological target: T1, OR13H1 (Homo sapiens) (UniProt Q8NG92)
# T1 sequence (whole entry): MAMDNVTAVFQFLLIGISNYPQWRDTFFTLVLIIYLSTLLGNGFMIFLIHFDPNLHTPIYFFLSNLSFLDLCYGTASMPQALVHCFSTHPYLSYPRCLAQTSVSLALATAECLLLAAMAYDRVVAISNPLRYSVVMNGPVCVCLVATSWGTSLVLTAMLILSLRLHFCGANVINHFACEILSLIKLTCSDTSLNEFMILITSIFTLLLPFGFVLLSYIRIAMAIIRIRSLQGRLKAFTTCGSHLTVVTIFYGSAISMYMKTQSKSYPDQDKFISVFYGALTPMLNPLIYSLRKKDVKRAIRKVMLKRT
# Method in brief: (§1)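 Each entry records the cell line, G-protein, co-transfected protein and tags used. Methods varied with the source, often transient luciferase assays in mammalian cell lines. A receptor–molecule pair is called responsive (active) if the original authors judged its signal statistically different from baseline and non-responsive (inactive) otherwise.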
# [2] = biological target: T2, OR13J1 (Homo sapiens) (UniProt Q8NGT2)
# T2 sequence (whole entry): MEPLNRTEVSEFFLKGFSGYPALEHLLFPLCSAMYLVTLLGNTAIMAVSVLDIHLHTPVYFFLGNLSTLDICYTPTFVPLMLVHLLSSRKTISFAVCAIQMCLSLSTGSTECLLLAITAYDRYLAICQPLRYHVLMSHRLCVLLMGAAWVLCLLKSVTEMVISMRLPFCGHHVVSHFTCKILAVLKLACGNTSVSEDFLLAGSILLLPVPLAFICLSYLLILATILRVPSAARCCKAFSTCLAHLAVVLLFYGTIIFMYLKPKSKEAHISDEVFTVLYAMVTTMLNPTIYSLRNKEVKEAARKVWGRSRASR
# Method in brief: as §1
# [3] = biological target: T3, OR14A16 (Homo sapiens) (UniProt Q8NHC5)
# T3 sequence (whole entry): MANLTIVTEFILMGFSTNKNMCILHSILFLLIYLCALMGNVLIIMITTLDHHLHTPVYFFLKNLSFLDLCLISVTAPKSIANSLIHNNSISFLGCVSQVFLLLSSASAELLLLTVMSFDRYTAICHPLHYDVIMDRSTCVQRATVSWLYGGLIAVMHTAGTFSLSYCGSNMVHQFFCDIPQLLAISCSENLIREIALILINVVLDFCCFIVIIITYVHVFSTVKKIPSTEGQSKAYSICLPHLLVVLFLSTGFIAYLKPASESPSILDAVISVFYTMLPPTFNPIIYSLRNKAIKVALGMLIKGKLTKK
# Method in brief: as §1
# [4] = biological target: T4, OR14A2 (Homo sapiens) (UniProt Q96R54)
# T4 sequence (whole entry): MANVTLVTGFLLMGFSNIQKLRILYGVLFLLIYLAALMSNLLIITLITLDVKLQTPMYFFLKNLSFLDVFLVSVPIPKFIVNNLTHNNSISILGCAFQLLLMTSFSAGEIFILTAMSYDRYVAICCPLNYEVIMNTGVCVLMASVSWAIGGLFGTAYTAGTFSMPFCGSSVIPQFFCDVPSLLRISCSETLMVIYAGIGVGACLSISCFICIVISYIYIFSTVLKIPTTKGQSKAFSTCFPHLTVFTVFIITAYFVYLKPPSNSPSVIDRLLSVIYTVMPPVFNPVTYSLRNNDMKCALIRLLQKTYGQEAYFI
# Method in brief: as §1
# [5] = biological target: T5, OR14C36 (Homo sapiens) (UniProt Q8NHC7)
# T5 sequence (whole entry): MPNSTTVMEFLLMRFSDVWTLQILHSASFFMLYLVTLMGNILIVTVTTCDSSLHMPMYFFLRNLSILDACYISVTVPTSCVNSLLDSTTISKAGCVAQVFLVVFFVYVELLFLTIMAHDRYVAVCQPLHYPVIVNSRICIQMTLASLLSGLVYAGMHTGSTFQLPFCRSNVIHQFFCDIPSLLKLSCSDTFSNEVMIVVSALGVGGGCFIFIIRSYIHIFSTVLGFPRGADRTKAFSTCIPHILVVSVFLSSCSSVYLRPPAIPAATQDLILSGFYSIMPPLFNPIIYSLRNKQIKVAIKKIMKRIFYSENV
# Method in brief: as §1
# [6] = biological target: T6, OR14I1 (Homo sapiens) (UniProt A6ND48)
# T6 sequence (whole entry): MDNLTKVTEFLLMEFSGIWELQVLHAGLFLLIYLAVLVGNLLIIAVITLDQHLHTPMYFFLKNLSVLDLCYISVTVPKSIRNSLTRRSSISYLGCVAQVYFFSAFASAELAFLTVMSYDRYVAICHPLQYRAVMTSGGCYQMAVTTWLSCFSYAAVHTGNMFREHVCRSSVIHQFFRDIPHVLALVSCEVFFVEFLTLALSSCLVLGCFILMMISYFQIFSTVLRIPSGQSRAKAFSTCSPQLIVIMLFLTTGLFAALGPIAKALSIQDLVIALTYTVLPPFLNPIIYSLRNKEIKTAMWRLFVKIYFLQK
# Method in brief: as §1
# [7] = biological target: T7, OR14J1 (Homo sapiens) (UniProt Q9UGF5)
# T7 sequence (whole entry): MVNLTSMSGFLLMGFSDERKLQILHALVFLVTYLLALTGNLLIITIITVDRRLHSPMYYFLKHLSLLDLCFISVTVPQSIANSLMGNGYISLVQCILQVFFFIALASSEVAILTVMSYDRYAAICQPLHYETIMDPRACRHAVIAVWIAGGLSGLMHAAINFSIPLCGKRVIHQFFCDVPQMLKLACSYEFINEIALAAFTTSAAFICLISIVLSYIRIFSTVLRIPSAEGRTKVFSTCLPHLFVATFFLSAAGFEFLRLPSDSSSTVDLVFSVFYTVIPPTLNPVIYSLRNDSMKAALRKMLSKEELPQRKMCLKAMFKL
# Method in brief: as §1
# [8] = biological target: T8, OR14K1 (Homo sapiens) (UniProt Q8NGZ2)
# T8 sequence (whole entry): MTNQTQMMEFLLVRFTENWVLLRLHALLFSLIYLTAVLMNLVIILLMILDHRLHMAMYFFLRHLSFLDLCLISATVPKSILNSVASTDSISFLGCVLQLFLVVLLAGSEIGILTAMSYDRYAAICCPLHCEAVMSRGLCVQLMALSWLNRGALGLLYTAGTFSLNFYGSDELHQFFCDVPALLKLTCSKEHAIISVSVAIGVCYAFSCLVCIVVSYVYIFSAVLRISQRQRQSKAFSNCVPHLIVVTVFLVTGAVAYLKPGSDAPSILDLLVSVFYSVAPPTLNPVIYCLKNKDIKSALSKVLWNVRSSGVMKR
# Method in brief: as §1
# [9] = biological target: T9, OR1A1 (Homo sapiens) (UniProt Q9P1Q5)
# T9 sequence (whole entry): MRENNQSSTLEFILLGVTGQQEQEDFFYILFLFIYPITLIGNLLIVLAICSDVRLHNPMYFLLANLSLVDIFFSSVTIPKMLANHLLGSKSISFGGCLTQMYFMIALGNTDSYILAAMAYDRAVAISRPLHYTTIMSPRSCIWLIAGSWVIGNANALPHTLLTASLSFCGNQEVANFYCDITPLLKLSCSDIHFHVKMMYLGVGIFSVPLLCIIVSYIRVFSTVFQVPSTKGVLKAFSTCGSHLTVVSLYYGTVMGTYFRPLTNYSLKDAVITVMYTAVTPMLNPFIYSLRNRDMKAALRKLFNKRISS
# Method in brief: as §1
smiles,measurement,setting,value
CCCCCC(=O)C(C)C(C)=O (stereo not drawn),odorant receptor agonist call,[1],inactive
same,odorant receptor agonist call,[2],inactive
same,odorant receptor agonist call,[3],inactive
same,odorant receptor agonist call,[4],inactive
same,odorant receptor agonist call,[5],inactive
same,odorant receptor agonist call,[6],inactive
same,odorant receptor agonist call,[7],inactive
same,odorant receptor agonist call,[8],inactive
same,odorant receptor agonist call,[9],active
CCCCCCCC1CCC(=O)O1 (stereo not drawn),odorant receptor agonist call,[9],inactive
CCC(C)COC(C)=O (stereo not drawn),odorant receptor agonist call,[9],inactive
CCCCC(C)CCC(=O)O (stereo not drawn),odorant receptor agonist call,[9],inactive
CCCCC1CCC(=O)O1 (stereo not drawn),odorant receptor agonist call,[9],inactive
CC=O,odorant receptor agonist call,[9],inactive
C=Cc1ccc(O)c(OC)c1,odorant receptor agonist call,[9],inactive
CCOC(=O)c1ccccc1,odorant receptor agonist call,[9],inactive
C=C1CCC2CC1C2(C)C (stereo not drawn),odorant receptor agonist call,[9],inactive
CC1CCCCCCCCCCCCC(=O)C1 (stereo not drawn),odorant receptor agonist call,[1],inactive
same,odorant receptor agonist call,[2],inactive
same,odorant receptor agonist call,[3],inactive
same,odorant receptor agonist call,[4],inactive
same,odorant receptor agonist call,[5],inactive
same,odorant receptor agonist call,[6],inactive
same,odorant receptor agonist call,[7],inactive
same,odorant receptor agonist call,[8],inactive
same,odorant receptor agonist call,[9],active
CCCCCC(S)C(C)CO (stereo not drawn),odorant receptor agonist call,[1],inactive
same,odorant receptor agonist call,[2],inactive
same,odorant receptor agonist call,[3],inactive
same,odorant receptor agonist call,[4],inactive
same,odorant receptor agonist call,[5],inactive
same,odorant receptor agonist call,[6],inactive
same,odorant receptor agonist call,[7],inactive
same,odorant receptor agonist call,[8],inactive
same,odorant receptor agonist call,[9],inactive
CCC1OC(C)=C(O)C1=O (stereo not drawn),odorant receptor agonist call,[1],inactive
same,odorant receptor agonist call,[2],inactive
same,odorant receptor agonist call,[3],inactive
same,odorant receptor agonist call,[4],inactive
same,odorant receptor agonist call,[5],inactive
same,odorant receptor agonist call,[6],inactive
same,odorant receptor agonist call,[7],inactive
same,odorant receptor agonist call,[8],inactive
same,odorant receptor agonist call,[9],inactive
CCCC(=O)C(C)CC (stereo not drawn),odorant receptor agonist call,[9],inactive
CCCCCCCCCCO,odorant receptor agonist call,[9],active
CC(=O)O,odorant receptor agonist call,[9],inactive
CC1=C(O)C(=O)OC1C (stereo not drawn),odorant receptor agonist call,[1],inactive
same,odorant receptor agonist call,[2],inactive
same,odorant receptor agonist call,[3],inactive
same,odorant receptor agonist call,[4],inactive
same,odorant receptor agonist call,[5],inactive
same,odorant receptor agonist call,[6],inactive
same,odorant receptor agonist call,[7],inactive
same,odorant receptor agonist call,[8],inactive
same,odorant receptor agonist call,[9],inactive
CCC(S)C(C)CO (stereo not drawn),odorant receptor agonist call,[1],inactive
same,odorant receptor agonist call,[2],inactive
same,odorant receptor agonist call,[3],inactive
same,odorant receptor agonist call,[4],inactive
same,odorant receptor agonist call,[5],inactive
same,odorant receptor agonist call,[6],inactive
same,odorant receptor agonist call,[7],inactive
same,odorant receptor agonist call,[8],inactive
same,odorant receptor agonist call,[9],inactive
Cc1cnc(C)c(C)n1,odorant receptor agonist call,[1],inactive
same,odorant receptor agonist call,[2],inactive
same,odorant receptor agonist call,[3],inactive
same,odorant receptor agonist call,[4],inactive
same,odorant receptor agonist call,[5],inactive
same,odorant receptor agonist call,[6],inactive
same,odorant receptor agonist call,[7],inactive
same,odorant receptor agonist call,[8],inactive
same,odorant receptor agonist call,[9],inactive
CC(CO)CS (stereo not drawn),odorant receptor agonist call,[1],inactive
same,odorant receptor agonist call,[2],inactive
same,odorant receptor agonist call,[3],inactive
same,odorant receptor agonist call,[4],inactive
same,odorant receptor agonist call,[5],inactive
same,odorant receptor agonist call,[6],inactive
same,odorant receptor agonist call,[7],active
same,odorant receptor agonist call,[8],inactive
same,odorant receptor agonist call,[9],inactive
